# Compounds with a hit are over-represented: about 3.1% of the library has one in this group of screens.
# GPR7 antag = GPR7 receptor antagonists, primary screen, cell-based, fluorescence, single concentration | Neuropeptides B/W receptor type 1 (Homo sapiens), P48145 | GPR7-expressing cells, fluorescence antagonist assay | inhibition, % at 4.4 µM | hit rate 1.1% among 290,000; in the data active = inhibition above about 16%, passing the limit was not always enough;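 also: cells stimulated with the agonist NPW; 0% = agonist with vehicle and 100% = vehicle without agonist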
# Target sequence (P48145 whole entry, looked up): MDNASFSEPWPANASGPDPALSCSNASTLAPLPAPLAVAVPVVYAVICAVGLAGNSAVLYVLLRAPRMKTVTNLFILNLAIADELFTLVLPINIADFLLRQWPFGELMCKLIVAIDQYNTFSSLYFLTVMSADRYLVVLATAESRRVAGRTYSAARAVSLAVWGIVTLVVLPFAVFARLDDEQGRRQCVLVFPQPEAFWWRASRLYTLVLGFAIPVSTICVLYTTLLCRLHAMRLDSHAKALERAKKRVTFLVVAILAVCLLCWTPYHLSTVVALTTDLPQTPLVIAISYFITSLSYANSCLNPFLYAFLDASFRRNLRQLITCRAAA
# CHO parental Ca = ATP-evoked calcium signal inhibitors, parental CHO, primary screen, counter-screen for OX1R antagonist project, cell-based, fluorescence, Fluo-8 calcium dye. parental CHO-K1, ATP-induced calcium, Fluo-8 fluorescence. hit rate 0.63% among 330,000. inhibition, % at 5.6 µM;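 active = inhibition above that plate's mean sample inhibition plus 3 SD, cut at about 26% in these data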;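 also: 0% = ATP-challenged DMSO wells and 100% = DMSO wells without ATP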
#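 Test system: parental CHO cells; detection: calcium-sensitive Fluo-8 fluorescence; evaluation: percent inhibition of calcium signal; also added: ATP as calcium-mobilizing challenge; repeats: one well per compound; control set: ATP-challenged DMSO wells low, unchallenged DMSO wells high; compound: single nominal dose of 5.6 µM per compound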
# OX1R antag-1 = OX1R (HCRTR1) antagonists, primary screen, fluorescence, CHO/OX1R cells, Fluo-8 calcium, orexin A. inhibition, % at 5 µM. hit rate 0.43% among 330,000. Fluo-8 calcium fluorescence;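 active = inhibition above its plate's threshold, mean inhibition of all tested compounds on the plate plus 3 SD, cut at about 37% in these data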;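 also: 0% = orexin A challenge wells and 100% = SB-334867-A antagonist wells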
# OX1R antag-2 = antagonists of human orexin 1 receptor (OX1R) | Orexin/Hypocretin receptor type 1 (Homo sapiens), O43613 | OX1R-expressing cells, FRET antagonist read-out | inhibition, % at 6.6 µM | hit rate 1.8% among 330,000 | AID 485270, 2010; in the data active = inhibition mostly above about 38%, no sharp cut-off; inactive = mostly below about 40%;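 also: 0% = agonist challenge alone and 100% = reference antagonist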
# GalR3 antag = GalR3 antagonists in HEK293 cells, primary screen, cell-based, fluorescence readout; inhibition, % at 3 µM; HEK293 GalR3-CNG cAMP membrane potential fluorescence; galR3 body fused to GalR1 C-terminus; Galanin receptor type 3 (Homo sapiens), O60755; hit rate 0.44% among 360,000;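 active = inhibition above the screen-wide average plus 3 SD, cut at about 13% in these data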;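 also: forskolin and galanin both at EC90 stimulate the cells; cAMP rise reported by CNG channel membrane potential dye signal; 0% = forskolin plus galanin with DMSO and 100% = forskolin alone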
# Target sequence (O60755 1-299 limits assumed): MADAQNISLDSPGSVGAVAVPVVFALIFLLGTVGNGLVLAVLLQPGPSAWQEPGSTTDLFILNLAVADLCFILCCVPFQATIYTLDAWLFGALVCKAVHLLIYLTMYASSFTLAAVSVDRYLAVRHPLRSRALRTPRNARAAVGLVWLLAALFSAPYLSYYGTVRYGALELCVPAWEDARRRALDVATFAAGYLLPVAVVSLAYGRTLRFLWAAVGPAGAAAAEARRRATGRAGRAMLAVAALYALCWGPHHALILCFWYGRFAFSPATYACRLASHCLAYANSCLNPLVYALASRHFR
# * marks the source's active call; other numbers are inactive results; · = no result given.
SMILES,GPR7 antag,CHO parental Ca,OX1R antag-1,OX1R antag-2,GalR3 antag
Cn1c2ccccc2c2nnc(SCC(=O)Nc3cccc(O)c3)nc21,-3.0,-35.9,-28.3,56.1,-6.8
O=C(COc1ccc(-c2ccccc2)cc1)Nc1cccnc1,·,27.4*,57.5*,23.2,-7.4
Cc1ccccc1S(=O)(=O)N(C)C[C@H]1OCc2cnnn2CCCC(=O)N([C@H](C)CO)C[C@@H]1C,·,·,·,·,-3.8
CC(C)CC1NC(=O)N(CC(=O)Nc2cccc(Br)c2)C1=O (stereo not drawn),·,5.3,-13.4,-0.2,-5.3
O=C(COc1ccc(OCc2ccccc2)cc1)NC1CCOC1=O (stereo not drawn),6.6,37.9*,-1.7,28.1,-5.2
COc1ccc(-c2cc3nc(-c4ccccc4)cc(N4CCC(O)CC4)n3n2)cc1,9.7,2.3,-11.3,18.9,-5.3
O=C(COC(=O)c1cc(=O)[nH]c2ccccc12)c1ccccc1,-4.8,-13.6,-5.2,26.9,-1.0
O=C(/C=C/c1ccc([N+](=O)[O-])cc1)NCc1ccccn1,-0.6,-5.8,-1.5,75.0*,-4.6
COc1ccc(OCCSc2ncc(CO)n2C)cc1,-9.5,-3.2,-6.5,13.1,-6.4
CCN(C(=O)COc1cc(=O)n(CC)c2ccccc12)c1cccc(Cl)c1,3.3,-12.2,-31.0,47.3*,-2.5
CCCc1ccc2c(C)cccc2n1,·,·,·,·,-3.5
COc1ccccc1-c1cccc2nccn12,·,·,·,·,-6.0
CCCCN(C(=O)CCN1C(=O)C2CC=CCC2C1=O)c1c(N)n(CCCC)c(=O)[nH]c1=O (stereo not drawn),·,·,·,·,-1.5
Cc1cc(C)n(CC(=O)N/N=C/c2cccs2)n1,-6.4,1.2,-16.4,3.4,-0.6
CN(CC(=O)Nc1ccccc1Cl)C(=O)COC(=O)c1ccc([N+](=O)[O-])s1,·,-0.5,-10.0,43.5*,-2.1
CC(=O)N(C)c1ccc(N=NC2C(=O)N(C(N)=S)N=C2C)cc1 (stereo not drawn),-11.8,-5.2,-3.1,62.3*,-2.3
Cc1cc(=O)c2c(ccc3c(=O)cc(C)[nH]c32)[nH]1,·,·,·,·,-0.2
O=C(Nc1ccccc1O)c1ccc([N+](=O)[O-])cc1,-2.1,16.4,-2.8,33.3*,-8.6
COC(=O)C1=C(C)N(C)C(=NCc2ccc(C(F)(F)F)cc2)NC1c1ccc(F)cc1 (stereo not drawn),·,·,·,·,-4.7
COc1ccc(Cl)cc1C(=O)NNC(=O)c1[nH]c(C)c(C(C)=O)c1C,·,-23.1,-30.7,10.3,-4.5
O=C(NS(=O)(=O)NC1CCCCC1)C1=C(N2CCCC2)COC1=O,·,5.5,14.1,-5.1,8.1
CC1CCN(CCCNc2cc(NCCO)c([N+](=O)[O-])c3nonc23)CC1,-6.8,0.4,-2.4,37.7*,-10.6
Cc1cc(C)cc(Nc2ccc([N+](=O)[O-])nc2[N+](=O)[O-])c1,-7.7,-10.7,-18.0,60.6*,-3.7
CCOC(=O)c1ccc(NC(=S)NCCc2ccccc2)cc1,-7.5,59.8*,39.3,32.0,-0.4
COCC(C)N=C1SCCN1Cc1ccccc1 (stereo not drawn),3.0,-4.7,-8.6,35.1,-10.7
SMILES,GPR7 antag,CHO parental Ca,OX1R antag-1,OX1R antag-2,GalR3 antag
Cc1cccc(-c2noc(CN(C(=O)C(c3ccccc3)c3ccccc3)C(C)C)n2)c1,-6.1,69.2*,-9.0,42.5*,-2.4
COc1cccc(OC)c1C(=O)NC(=S)Nc1cc(-c2nc3ccccc3[nH]2)ccc1Cl,-19.4,-16.7,20.1,74.3*,4.5
COC(=O)c1sc(NC(=O)c2ccc(Cn3cc(Cl)cn3)o2)c(C#N)c1C,9.4,-21.4,-8.6,71.8*,-1.1
Cc1ccccc1CSc1nnc(-c2ccco2)n1Cc1ccco1,16.9*,-26.7,4.8,68.1*,-9.0
COc1ccc(OC)c(CN2CCN(C(=O)c3cccc(S(=O)(=O)Nc4ccc(F)cc4)c3)CC2)c1,·,·,·,·,-3.3
CC(C)(C)C(=O)OCCNc1nc(-c2ccccc2)nc2ccccc12,-6.4,-16.6,-12.9,71.8*,-10.2
O=C(CCNC(=O)c1ccco1)Nc1nc(-c2ccccc2)cs1,·,-13.6,-12.5,4.1,-7.2
COCCn1c(SCC(=O)NNC(=O)c2cc(Cl)ccc2OC)nnc1-c1ccncc1,·,-19.8,-2.4,9.0,2.1
COc1ccc(CNS(=O)(=O)c2ccccc2Br)c(OC)c1,·,·,·,·,-1.6
CC(C)N(Cc1nc(-c2ccccc2)no1)C(=O)C(C)(C)C,-7.6,-16.1,-27.9,34.3,0.1
COc1ccccc1CCn1cnc(-c2ccc(F)cc2)c1C(C)C,·,·,·,·,-9.1
COc1ccc2nc(NC(=O)Nc3ccccc3OC)sc2c1,23.2,-11.9,13.5,66.0*,-8.1
CC(C)C(c1nnnn1C(C)(C)C)N1CCOCC1 (stereo not drawn),7.7,-2.7,-9.3,20.3,-1.2
Cc1cnc(NC(=O)c2ccc(-c3ccc([N+](=O)[O-])cc3)o2)s1,·,-7.3,-10.9,10.9,-2.9
NC(=O)c1nsc(C(=O)N(c2ccc3c(c2)OCO3)C(C(=O)NCC2CCCO2)c2ccc(F)cc2)c1N (stereo not drawn),-3.0,-18.1,-25.2,5.5,-8.4
O=C1OC(CN2CCOCC2)CN1N=Cc1ccc([N+](=O)[O-])o1 (stereo not drawn),·,-0.4,-2.0,59.8*,-1.6
O=C(COC(=O)COc1ccccc1)Nc1ccc(Br)cc1Br,·,-7.5,-7.1,4.9,-3.7
O=C(O)c1ccccc1NC(=O)c1cc(-c2ccccc2)nc2ccccc12,-7.8,-16.9,-25.0,57.3*,-8.5
CCC(CO)Nc1ccc(-c2n[nH]c(=O)c3ccccc23)cc1[N+](=O)[O-] (stereo not drawn),-11.2,-7.3,-28.9,23.2,-8.5
O=[N+]([O-])c1c(NCCCO)cc(N2CCCCCC2)c2nonc12,-7.9,-14.8,-37.8,37.4*,-0.4
[O-][N+](=Cc1ccccc1)CC1(O)CCCCC1,·,·,·,·,-5.2
CNC(=O)C(=O)NCC1OCCN1S(=O)(=O)c1ccc([N+](=O)[O-])cc1 (stereo not drawn),0.0,-6.5,-24.7,71.5*,-0.1
COC(=O)[C@H](Cc1ccccc1)N1C/C=C\COc2c(Cl)cc(Cl)cc2S1(=O)=O,·,-12.1,35.0,31.8*,-5.8
COc1ccc(S(=O)(=O)n2nc(-c3cc(OC)c(OC)c(OC)c3)cc2N)cc1OC,-0.7,-20.2,-37.0,16.5,-1.4
CC(C)(C)NC(=O)C1c2ccccc2OCC(=O)N1Cc1ccco1 (stereo not drawn),·,·,·,·,-2.6
COc1cccc(-c2nn3c(-c4cccc(C)c4)nnc3s2)c1,-5.3,-28.7,-4.5,57.3*,-6.6
COc1ccc(-c2cc(C(=O)OC(C)C(=O)Nc3c(C)n(C)n(-c4ccccc4)c3=O)c3ccccc3n2)cc1 (stereo not drawn),-0.2,-21.3,-1.1,61.9*,-5.5
CC(=O)c1sc2nc(C)c3c(c2c1N)CCCC3,-12.5,-17.7,-32.4,50.2*,0.9

# From PubChem BioAssay
